Here are results for 26 molecules from ChEMBL document CHEMBL1221223, “Identification of a chemical probe for NAADP by virtual screening” (Nat Chem Biol, 2009).

Structures are written as SMILES. Active and inactive are the calls of the source. The calls are words filed in the database; no cut-off is given here.

The test system of assay [1] is Lytechinus pictus. The experiment in a line: (§1) Antagonistic activity at NAADP receptor in sea urchin egg homogenate assessed as inhibition of NAADP-mediated Ca2+ release using Fluo-3 staining based fluorimetric assay relative to control. Type of assay: functional, tissue-based.
Assay [2] in a line: Displacement of [32P]NAADP from NAADP receptor in sea urchin egg homogenate preincubated 10 mins before [32P]NAADP addition. Type of assay: tissue-based, Lytechinus pictus. An outline of the steps:
(§2)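 Sea urchin egg homogenate in intracellular-like buffer. Compound in DMSO (final 1% v/v) pre-incubated 10 min at 25°C, then [32P]NAADP added to 0.3 nM. Incubated 30 min, then binding assessed by filtration; concentration range used for displacement curves.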

Assay [3] is described as follows: as §1. Type of assay: functional, tissue-based, Lytechinus pictus.
Assay [4] has as its system Lytechinus pictus. The experiment in a line: Noncompetitive inhibition of NAADP receptor in sea urchin egg homogenate assessed as inhibition of NAADP induced Ca2+ release using Fluo-3 staining based fluorimetric assay. Type of assay: tissue-based.
Assay [5] in a line: Displacement of [32P]NAADP from Egg-binding protein in sea urchin egg homogenate at 6 uM after 10 mins. The class given is tissue-based, Lytechinus pictus. An outline of the steps: as §2
For assay [6], the system named is Lytechinus pictus. The experiment in a line: Displacement of [32P]NAADP from NAADP receptor in sea urchin egg homogenate after 5 days. The class given is tissue-based. An outline of the steps: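 Homogenate pre-incubated 10 min with compound (10 μM) or NAADP (10 nM), then [32P]NAADP added. Samples filtered at time points up to 5 days; dissociation read as recovery of [32P]NAADP binding (100% ≈ 1,500 cpm).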

In assay [7] the test system is Lytechinus pictus. The experiment in a line: Antagonistic activity at NAADP receptor in intact sea urchin eggs assessed as Inhibition of NAADP mediated Ca2+ increase at 100 uM using Oregon Green 488-BAPTA Dextran staining based by laser scanning confocal microscopy. Type of assay: functional. An outline of the steps: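 Intact Lytechinus pictus eggs on polylysine-coated coverslips in artificial seawater containing compound. Eggs microinjected with Oregon Green 488 BAPTA Dextran (10 μM). NAADP (100 μM in pipette) pressure-microinjected to 1% egg volume, delivering ~1 μM. Imaged by laser-scanning confocal microscopy, 488 nm excitation, emission 530±15 nm band-pass or 510 nm long-pass.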

For assay [8], the species on record is Mus musculus. The assay is described as follows: Antagonistic activity at NAADP receptor in CD1 mouse pancreatic beta cells assessed as inhibition of NAADP-mediated Ca2+ increase at 125 uM by patch clamp method. The class given is functional. An outline of the steps: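 Mouse pancreatic beta cells voltage-clamped with a patch pipette; NAADP delivered through the pipette (50 nM in text, 100 nM in legend). Compound pre-incubated in the bathing solution. Ca2+ increases read as Ca2+-dependent current traces, compared with and without compound in the bath.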
(In patch-clamp work, channel activity is measured electrically.)

For assay [9], the species on record is Mus musculus. The experiment in a line: Binding affinity to NAADP receptor in CD1 mouse pancreatic beta cells assessed as fluorescent labeling of receptor at 60 nM after 30 mins in presence of V-type proton pump inhibitor bafilomycin A1 by confocal microscopy. An outline of the steps: (§3)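 Mouse pancreatic beta cells imaged by confocal microscopy, compound excited at 355 nm with emission 415±30 nm. LysoTracker Red (50 nM, 20-40 min; excitation 568 nm, emission >590 nm) used as comparison. Pretreatment with bafilomycin A1 (3 μM, 15 min) or NAADP-acetoxymethyl ester (60 nM, 30 min).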

The species entered for assay [10] is Mus musculus. The assay is described as follows: Binding affinity to NAADP receptor in CD1 mouse pancreatic beta cells assessed as fluorescent labeling of receptor at 60 nM after 30 mins by confocal microscopy. An outline of the steps:
as §3

Assay [11] can be described thus: (§4) Inhibition of glucose-induced Ca2+ increase in CD1 mouse pancreatic islets preincubated for 30 mins before glucose challenge. The following applies: CD1, Pancreatic islet. Type of assay: functional, cell-based. An outline of the steps: (§5)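 Acutely isolated mouse islets loaded with fura-PE3 AM and held in 3 mM glucose. Compound pre-incubated 30 min, then 15 mM glucose added. First peak, oscillation amplitude and plateau measured; concentration-inhibition curve gives IC50.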

Assay [12] concerns Pancreatic islet. The description is as §4. Type of assay: functional, cell-based. An outline of the steps:
as §5

The species entered for assay [13] is Mus musculus. The experiment in a line: Inhibition of L-type calcium channel in CD1 mouse pancreatic islets at 100 uM in presence of glucose diazoxide and KCl. An outline of the steps:
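Mouse islets in glucose (10 mM) and diazoxide (100 μM), depolarized with KCl (45 mM) with or without compound (100 μM). Ca2+ transient monitored with fura-PE3.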

The test system of assay [14] is Pancreatic islet. The assay is described as follows: Inhibition of glucose induced mitochondrial metabolism in CD1 mouse pancreatic islets assessed as NADH and NADPH levels by fluorescence method. The class given is functional, cell-based. An outline of the steps:
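Mouse islets pre-incubated 60 min at 37°C in 3 mM glucose. NAD(P)H fluorescence (360 nm excitation, >470 nm emission) expressed as percent of basal values within the same islet.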

Assay [15] deals with Lytechinus pictus. The experiment in a line: Inhibition of IP3-induced Ca2+ release in sea urchin Egg homogenate at 100 uM using Fluo-3 staining based fluorimetric assay relative to control; values are per cent of control.
Assay [16] concerns Lytechinus pictus. The experiment in a line: Inhibition of cyclic ADP-ribose-induced Ca2+ release in sea urchin Egg homogenate at 100 uM using Fluo-3 staining based fluorimetric assay relative to control; values are per cent of control.
The subject of assay [17] is Lytechinus pictus. The experiment in a line: Antagonistic activity at NAADP receptor in sea urchin egg homogenate assessed as inhibition of NAADP-mediated Ca2+ release at 100 uM using Fluo-3 staining based fluorimetric assay relative to control; values are per cent of control.

As to `CN1C(=O)/C(=C/c2ccccc2Cl)Sc2ccc(C(=O)N3CCN(Cc4ccc5c(c4)OCO5)CC3)cc21`, the inhibition result in the assay on Lytechinus pictus [1] is “inactive”.
The same measure, in the same setting: with `COc1ccccc1N(C)S(=O)(=O)c1ccc(C(=O)Nc2ccc(N(c3ccccc3)C(C)C)cc2)cc1` the entry was “Active”.
On to `CC(C)N(CCCNC(=O)c1ccc2c(c1)N(Cc1c(F)cccc1Cl)C(=O)CS2)Cc1ccccc1`, for which, in the assay on Lytechinus pictus [1], the inhibition result is “Active”.
On the same count and under the same terms, with `C[C@@H]1CCc2c(sc(NC(=O)CN3CCN(S(=O)(=O)c4ccc5c(c4)OCCO5)CC3)c2C#N)C1` the entry was “inactive”; with `NC(=O)c1c(NC(=O)CN2CCN(S(=O)(=O)c3ccc4c(c3)OCCO4)CC2)sc2c1CCCC2`, “inactive”.
As for `COc1ccc([C@H]2N[C@H](C(=O)O)Cc3c2[nH]c2ccccc32)cc1CN1CCN(c2ccccc2F)CC1`, the IC50 in assay [2] came to 0.4 nM; in assay [3], 6 nM.
For the molecule `COc1cc2c(cc1OC)-c1cc(NCCN3CCN(C(=O)c4ccc(F)cc4)CC3)nc(=O)n1CC2`, the inhibition result in the assay with Lytechinus pictus [1] is “inactive”.
Take `Cc1ccc(-c2cc(C(=O)NCC(C)(C)CNC(=O)c3cc(-c4ccc(C)o4)nc4ccccc34)c3ccccc3n2)o1`: the inhibition result in the assay with Lytechinus pictus [1] is “inactive”.
Still for that read-out and setting: then `COc1ccc(S(=O)(=O)N2CCN([C@H](C)C(=O)Nc3ccccc3-c3ccccc3)CC2)cc1`, with “inactive”.
On the same count and under the same terms, with `Cc1ccc(-n2c(SCC(=O)N/N=C\c3cccc(Oc4ccccc4)c3)nnc2-c2ccc(Cl)cc2)cc1` the entry was “inactive”; with `C=C1NN(c2nc(-c3cccc([N+](=O)[O-])c3)cs2)C(=O)/C1=N/Nc1ccc(Cl)cc1C(=O)c1ccccc1`, “Insoluble”.
Same read-out and setting: then `COc1ccc2[nH]c(C(=O)O)c(CCNC(=O)CO/N=C3/C=C[C@@]4(C)C(=C3)CC[C@@H]3[C@H]4CC[C@]4(C)[C@H]3CC[C@]4(C)O)c2c1`, with “Toxic”; and `CCC(=O)N1N=C(c2ccc(C3=NN(C(=O)CC)[C@H](c4cccc(OC)c4OC)C3)cc2)C[C@H]1c1cccc(OC)c1OC`, with “Insoluble”; and `CCn1c2ccccc2c2cc(NC(=O)CN3CCN(S(=O)(=O)c4ccc(OC)cc4)CC3)ccc21`, with “inactive”.
Turning to `CN1C(=O)/C(=C/c2ccccc2F)Sc2ccc(C(=O)N3CCN(Cc4ccc5c(c4)OCO5)CC3)cc21`, in the assay with Lytechinus pictus [1], the inhibition result was “inactive”.
Consider `CS(=O)(=O)N(Cc1ccccc1)c1ccc(C(=O)N/N=C/c2cccc(Oc3ccccc3)c2)cc1`, for which the inhibition entry in the assay on Lytechinus pictus [1] is “inactive”.
Still for that read-out and setting: then `COc1ccc(C(=O)OCC(=O)c2ccc3c(c2)-c2ccccc2C3)cc1S(=O)(=O)N1CCCc2ccccc21`, with “Active”.
On to `CCN(CC)CCOC(=O)c1ccc(NC(=O)c2cc(-c3cccc4ccccc34)nc3ccccc23)cc1`, for which the inhibition entry with Lytechinus pictus [1] was “inactive”.
Regarding `COc1ccc(C2N[C@H](C(=O)O)Cc3c2[nH]c2ccccc32)cc1CN1CCN(c2ccccc2F)CC1` (some centres not stated), the inhibition result in the assay with Lytechinus pictus [4], in the assay on Lytechinus pictus [6], in the assay with Lytechinus pictus [7] and in the assay listed under Mus musculus [8] was “Active” in each case. In assay [5], the Ki was determined as 6000 nM. For the same molecule, the result in the assay listed under Mus musculus [9] and in the assay listed under Mus musculus [10] was Active. The IC50 in assay [11] came out at 3000 nM; in assay [3], 2000 nM. Also, the inhibition result with Pancreatic islet [12] is “Dose-dependent effect”. The inhibition result in the assay filed under Mus musculus [13] and with Pancreatic islet [14] was “inactive” in each case. Besides, the level, % of control in the assay with Lytechinus pictus [15] was determined as 87%; with Lytechinus pictus [16], 101%. In the assay with Lytechinus pictus [17], the residual activity came to 5.4%.
In the case of `FC(F)(F)c1cccc(N2CCN(Cn3nc(COc4ccccc4)n(-c4ccccc4)c3=S)CC2)c1`, the inhibition entry in the assay on Lytechinus pictus [1] was “Toxic”.
On to `COc1ccc([C@@H]2N[C@H](C(=O)O)Cc3c2[nH]c2ccccc32)cc1CN1CCN(c2ccccc2F)CC1`, for which the IC50 came out at 15000 nM in assay [2] and 800 nM in assay [3].
`CCN1C(=O)c2ccccc2[C@H]1Nc1ccc(C(=O)N2CCN(C/C=C/c3ccccc3)CC2)cc1`: the inhibition entry with Lytechinus pictus [1] is “inactive”.
For the molecule `CC(C)(c1ccccc1)c1ccc(OC[C@@H](O)CN[C@H](Cc2ccccc2)c2nc(-c3ccccc3)no2)cc1`, in the assay on Lytechinus pictus [1], the inhibition entry is “inactive”.
For the molecule `O=C(COC(=O)c1cccc(Oc2ccccc2)c1)COC(=O)c1cccc(Oc2ccccc2)c1`, the inhibition entry in the assay with Lytechinus pictus [1] was “inactive”.
As for `CCn1c2ccccc2c2cc(NC(=O)CN3CCN(S(=O)(=O)c4cc(Cl)ccc4Cl)CC3)ccc21`, in the assay on Lytechinus pictus [1], the inhibition result was “inactive”.
Turning to `O=C(COc1ccccc1-c1ccccc1)N1CCN(S(=O)(=O)c2ccc3c(c2)OCCO3)CC1`, the inhibition entry with Lytechinus pictus [1] was “inactive”.

By IC50 is commonly meant the concentration that gives 50% inhibition. For orientation: Ki means a dissociation constant, usually derived from enzyme kinetics or from competition with a known ligand. Low readings indicate tighter binding, high ones weaker binding.
